These results are taken from BindingDB's records for doi:10.1021/acsmedchemlett.9b00225 (University of Minnesota Twin Cities, 2019).

Molecules are shown by their SMILES.

In test [1] the target is 5-hydroxytryptamine receptor 2B (Homo sapiens, UniProt P41595). Nature of the test: Displacement of [3H]-LSD from human recombinant 5-HT2B receptor stably expressed in HEK cells after 90 mins by microbeta scintillation counting method. An outline of the steps:
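Radioligand binding run by the NIMH Psychoactive Drug Screening Program. Otherwise Ki comes from sigmoidal curve fits of triplicate measurements in a single experiment, or is averaged over repeated experiments each run in triplicate.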

Test [2] has as its target Sigma non-opioid intracellular receptor 1 (Homo sapiens, UniProt Q99720). Nature of the test: Displacement of [3H]-Pentazocine from human recombinant sigma1 receptor expressed in HEKT cells after 90 mins by microbeta scintillation counting method.

Chain of 5-hydroxytryptamine receptor 2B (P41595 whole entry): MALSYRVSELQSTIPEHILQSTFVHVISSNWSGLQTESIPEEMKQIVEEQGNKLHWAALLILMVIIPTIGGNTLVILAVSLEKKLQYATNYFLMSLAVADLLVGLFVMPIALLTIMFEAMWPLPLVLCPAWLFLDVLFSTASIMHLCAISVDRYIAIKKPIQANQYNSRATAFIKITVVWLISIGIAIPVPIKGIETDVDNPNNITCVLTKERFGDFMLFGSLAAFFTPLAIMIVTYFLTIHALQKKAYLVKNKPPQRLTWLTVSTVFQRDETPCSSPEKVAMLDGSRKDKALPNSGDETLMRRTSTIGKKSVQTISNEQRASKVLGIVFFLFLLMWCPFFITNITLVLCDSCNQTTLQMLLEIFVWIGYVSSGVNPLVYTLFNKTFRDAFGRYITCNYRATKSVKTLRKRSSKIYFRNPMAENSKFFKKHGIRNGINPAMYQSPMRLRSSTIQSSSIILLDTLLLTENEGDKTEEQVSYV
Chain of Sigma non-opioid intracellular receptor 1 (Q99720 whole entry): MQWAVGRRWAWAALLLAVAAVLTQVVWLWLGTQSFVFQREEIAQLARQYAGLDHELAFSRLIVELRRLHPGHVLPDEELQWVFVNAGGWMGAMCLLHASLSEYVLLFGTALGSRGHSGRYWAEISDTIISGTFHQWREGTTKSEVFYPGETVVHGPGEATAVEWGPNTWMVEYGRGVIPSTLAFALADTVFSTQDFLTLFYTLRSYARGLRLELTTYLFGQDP

`CC[C@H]1c2ccc3ccccc3c2OC[C@@]1(C)N`: in test [1], the Ki turned out to be 2.51 nM.

On to `CC[C@H]1c2cc(-c3ccccc3)ccc2OC[C@@]1(C)N`, for which the Ki in test [2] was determined as 12.6 nM.
